Screening results from PubChem.
Most compounds without a hit are left out; they make up all but 1.7% or so of the library.
Cneo AK release – causes C. neoformans cell lysis; adenylate kinase release luminescence, 4 h; normalised: neutral wells 0, clomiphene wells 100; lysis activity, % at 15 µM; hit rate 0.2% among 360,000; AID 651654;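 active means mean lysis activity across replicates of at least 80%, whatever share of replicates individually reach that level; inactive means mean lysis activity below 80%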
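Material: C. neoformans cells | Amount: Yeast cell density of 5 × 10^6 cells/mL | Medium: Fresh YPD growth medium | Dosing: Single dose | Times: Static 4 h at 37 °C with compound, 1 h detection | Detection: AK luminescence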
CaV13 FRET inh – Primary screen for inhibitors of IQ motif and Ca2+-dependent inactivation inhibitor domain binding in CACNA1D, Förster resonance energy transfer in living cells, …; inhibition, % at 12.3 µM; hit rate 0.098% among 340,000; HEK cells, CFP/YFP FRET ICDI-IQ, plate reader, 10 min; percent FRET-ratio fall versus neutral wells;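 active means mean replicate inhibition of at least 30% and at least 1% of replicates passing that level; inconclusive means only one of the two criteria is met; inactive means neither criterion is met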;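 further: 0% = median of the neutral control wells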
rRNA inh HTS – selective bacterial rRNA inhibition in E. coli; E. coli WT GFP vs humanized-ribosome RFP mutants, fluorescence, 24 h; active compounds read low; DMSO median 0, no signal -100; GFP signal change (wild-type ribosome), % (no concentration beside the values); hit rate 1.6% among 350,000; AID 720706;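 active means significant combined selectivity score with lowered wild-type GFP, culture density cut under 30%, mutant RFP and density less affected; inactive means any of these conditions unmet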
CFTR F508del cor – CFTR F508del correction in bronchial cells. CFBE cells, YFP halide quenching; stimulated with forskolin plus potentiator P3; % fluorescence drop versus neutral controls. activity (quench increase), % at 7.58 µM. hit rate 0.36% among 350,000;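 active means mean added fluorescence quench of at least 8% versus neutral control, with both replicates also reaching 8%; inconclusive means only one of the mean or replicate conditions met; inactive means mean below 8% and not both replicates reaching 8%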;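 further: cells transiently co-express mutant CFTR-F508del with the halide-sensitive YFP; corrector assay measuring rescue of mutant channel to the surface after 24 h compound exposure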
HepG2 tox – cytotoxic compounds in HepG2 cells; HepG2 viability, ATP luminescence, 72 h; shares compounds with rRNA inh HTS; activity change, negative = cytotoxicity, unspecified at 26 µM; 30 tested, under 10 active;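 active means compounds whose fitted half-maximal signal-loss concentration is at most twice their highest valid dose; inconclusive means flat curve with 30 to 70% signal loss, or poor fit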
AID977621 – growth inhibition of wild-type GFP E. coli, dose response, H69 mutant RFP, cherry-pick. shares compounds with rRNA inh HTS. E. coli wild-type GFP strain growth, fluorescence, 24 h. activity change, negative = inhibition at 50 µM. 1,900 tested, under 10 active. AID 977621;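 active means Wild-type ribosome reporter drop at least double the humanized mutant ribosome reporter drop, growth loss under a set limit; inconclusive means no clear call, values can overlap the other calls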;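 further: wild-type GFP and H69 mutant RFP strains grown together 50/50 in each well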
AID977628 – growth of wild-type and h24-humanized E. coli strains – h24 mutant RFP vs wild-type GFP, cherry-pick, dose response | shares compounds with rRNA inh HTS | E. coli WT GFP strain growth, fluorescence, 24 h | activity change, negative = inhibition at 50 µM | 1,900 tested, under 10 active;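 active means compound lowering the normal-ribosome reporter at least twice as much as the humanized-ribosome reporter, growth loss under a set limit; inconclusive means no clear call, values can overlap the other calls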;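 further: wild-type GFP and h24 humanized RFP strains co-cultured 1 to 1 per well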
* hit, by the source's call; ? = inconclusive; nt = no result shown.

SMILES	Cneo AK release	CaV13 FRET inh	rRNA inh HTS	CFTR F508del cor	AID977621	AID977628	others
CCOC(=O)c1c(NC(C)=O)sc(C(=O)NC2CCCC2)c1C	2	-4	7	3	nt	nt
CC(=O)Nc1ccc(-c2csc(NCc3ccccc3)n2)cc1	nt	-2	2	-1	nt	nt
CCS(=O)(=O)Nc1ccc2c(c1)C(=O)N(C)C[C@@H](OC)[C@@H](C)CN(C(=O)C1CCC1)[C@H](C)CO2	9	nt	2	-1	nt	nt
Cc1c(C)c2cc(Cl)c(OCC(=O)NCCCn3ccnc3)cc2oc1=O	nt	-7	1	1	nt	nt
O=C(CN1CCc2ccccc2C1)Nc1ccc(F)cc1F	0	-5	-21*	2	-21	?
C[C@H]1CN([C@@H](C)CO)C(=O)Cc2cc(NC(=O)Nc3cccc4ccccc34)ccc2O[C@H]1CN(C)Cc1ccc(C(=O)O)cc1	8	nt	-2	0	nt	nt
C[C@@H]1CCCCO[C@H](CN(C)C(=O)CCCN(C)C)[C@H](C)CN([C@@H](C)CO)C(=O)c2cc(NC(=O)Nc3cccc4ccccc34)ccc2O1	3	nt	-36*	1	nt	nt	HepG2 tox=15
O=C(Nc1ccc2nc(-c3ccccc3)[nH]c2c1)c1cccs1	-2	-9	-32*	-10	-9	nt
Cc1ccc(-c2cn(-c3ccc(SC(F)F)cc3)c3[n+]2CCC3)cc1	nt	-7	nt	nt	nt	nt
O=C(C[C@@H]1C=C[C@H](NC(=O)CC2CC2)[C@@H](CO)O1)NCc1ccccc1	nt	nt	2	1	nt	nt
CC=Cc1ccc2n(c1=O)C[C@@H]1[C@@H](CO)[C@H](C(=O)NC3CCCC3)N(C(=O)C3CC3)[C@H]21 (mixture of isomers)	nt	nt	1	1	nt	nt
O=C(N[C@@H](Cc1cccnc1)C(=O)N1CCC[C@H]1C(=O)NCCc1ccccc1Cl)c1ccccc1	nt	-3	-14	-2	nt	nt
CC(=O)Nc1cccc(NC(=O)c2c(-c3c(Cl)cccc3Cl)noc2C)c1	3	-7	-17*	-2	-0.74	-2
CCSCC1COC(c2cccn2Cc2ccc(C)cc2)=N1 (stereo not drawn)	3	-3	nt	nt	nt	nt
Cc1noc(C)c1S(=O)(=O)N(C)C[C@H]1Oc2ccc(NS(=O)(=O)c3cn(C)cn3)cc2C(=O)N([C@H](C)CO)C[C@H]1C	2	nt	2	-1	nt	nt
Cc1cccc(-c2cc3nc4c(c(N5CCOCC5)n3n2)CCCC4)c1	-2	-8	-33*	2	-17	?
Cc1occc1-c1nnc(SCC(=O)Nc2nc(-c3ccccc3)cs2)o1	0	-7	-24*	-3	?	-7.2
O=C(Nc1cccc(S(=O)(=O)c2cccc(NC(=O)C3CC3)c2)c1)C1CC1	1	-7	-23*	2	?	-9.1
Cc1noc(C)c1S(=O)(=O)N(C)C[C@H]1Oc2ccc(NS(=O)(=O)c3ccc(F)cc3)cc2CC(=O)N([C@@H](C)CO)C[C@H]1C	nt	nt	-1	0	nt	nt
Cc1cccc(Oc2ccc(NC(=O)c3ccccc3C(=O)O)cc2)c1	-3	-7	-23*	-1	-17	?
C[C@@H]1CCCCO[C@H](CN(C)C)[C@H](C)CN([C@H](C)CO)C(=O)c2cc(NC(=O)Nc3cccc4ccccc34)ccc2O1	5	nt	-1	-2	-24	nt
C[C@@H]1CN([C@@H](C)CO)S(=O)(=O)c2ccc(C#Cc3ccccn3)cc2O[C@@H]1CN(C)Cc1ccccc1	0	nt	-12	2	nt	nt
COc1ccc(C#Cc2ccc([C@@H]3[C@@H](CO)N4CCCCN(C(=O)Nc5ccc(F)cc5)C[C@H]34)cc2)cc1	0	nt	-48*	-1	nt	?
COc1ccc(-n2cc(-c3ccccc3)c3c(N4CCOCC4)ncnc32)cc1	-3	-7	-29*	-3	nt	?	HepG2 tox=15
CCN(C(=O)CSc1cc(C)c2ccc(OC)cc2n1)C1CCS(=O)(=O)C1 (stereo not drawn)	-4	-5	-23*	-1	-16	-14
